Experimental data reported in ChEMBL document CHEMBL1157693, “Microwave assisted synthesis and antimicrobial activity of 2-quinoxalinone-3-hydrazone derivatives” (2010).
≈ marks a conversion by molar mass, not a printed value. Calls of active or inactive are those of the source. The calls are words filed in the database; no cut-off is given here.

Assays:
Assay type in all cases: functional
Staphylococcus aureus [1] = test: Antibacterial activity against Staphylococcus aureus NCIB 8588 after 24 hrs by agar well diffusion method; further: test concentration or dose not given here
In short: (§1)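 Agar well diffusion. Clinical isolates were first checked for viability, then grown in nutrient broth for 8 h at 37 °C. About 0.2 ml of broth culture was mixed into 18 ml molten diagnostic sensitivity test agar cooled to 45 °C and poured into plates. Compounds in DMSO went into bored wells, with streptomycin as reference. Plates stood 1 h for diffusion, then were incubated upright at 37 °C for 24 h. Clear inhibition zones were read in mm.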

Escherichia coli [2] = test: Antibacterial activity against Escherichia coli NCIB 86 after 24 hrs by agar well diffusion method; in short: as §1; further: test concentration or dose not given here
Pseudomonas fluorescens = test: Antibacterial activity against Pseudomonas fluorescens NCIB 3756 after 24 hrs by agar well diffusion method; in short: as §1; further: test concentration or dose not given here
Klebsiella pneumoniae [3] = test: Antibacterial activity against Klebsiella pneumoniae NCIB 418 after 24 hrs by agar well diffusion method; in short: as §1; further: test concentration or dose not given here
Bacillus subtilis [4] = test: Antibacterial activity against Bacillus subtilis NCIB 3610 after 24 hrs by agar well diffusion method; in short: as §1; further: test concentration or dose not given here
Bacillus cereus [5] = test: Antibacterial activity against Bacillus cereus NCIB 6349 after 24 hrs by agar well diffusion method; in short: as §1; further: test concentration or dose not given here
Shigella dysenteriae [6] = test: Antibacterial activity against Shigella dysenteriae after 24 hrs by agar well diffusion method
Pseudomonas aeruginosa = test: Antibacterial activity against Pseudomonas aeruginosa NCIB 950 after 24 hrs by agar well diffusion method; in short: as §1; further: test concentration or dose not given here
Candida albicans = test: Antifungal activity against Candida albicans after 3 days by agar well diffusion method
Bacillus anthracis [7] = test: Antibacterial activity against Bacillus anthracis after 72 hrs
[8] = tested on: Geobacillus stearothermophilus; test: Antibacterial activity against Bacillus stearothermophilus NCIB 8222 after 72 hrs; conditions: NCIB 8222, 72 h
In short: (§2)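 MIC by the Russell and Furr method, run on selected Gram-positive and Gram-negative strains. Once the agar had set and its surface had dried, nutrient agar plates were streaked with overnight broth cultures. They were incubated at 37 °C for up to 72 h and scored for presence or absence of growth.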

Bacillus subtilis [9] = test: Antibacterial activity against Bacillus subtilis NCIB 3610 after 72 hrs; conditions: NCIB 3610, 72 h; in short: as §2
Bacillus cereus [10] = test: Antibacterial activity against Bacillus cereus NCIB 6349 after 72 hrs; conditions: NCIB 6349, 72 h; in short: as §2
Staphylococcus aureus [11] = test: Antibacterial activity against Staphylococcus aureus NCIB 8588 after 72 hrs; in short: as §2
Escherichia coli [12] = test: Antibacterial activity against Escherichia coli NCIB 86 after 72 hrs; conditions: NCIB 86, 72 h; in short: as §2
Klebsiella pneumoniae [13] = test: Antibacterial activity against Klebsiella pneumoniae NCIB 418 after 72 hrs; conditions: NCIB 418, 72 h; in short: as §2
Shigella dysenteriae [14] = test: Antibacterial activity against Shigella dysenteriae after 72 hrs
In short: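 MIC by agar dilution: compound-containing nutrient agar was set and surface-dried, then streaked with overnight broth culture of the clinical isolate. Incubated at 37 °C for up to 72 h and scored for presence or absence of growth. Streptomycin was the reference.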

Bacillus anthracis [15] = test: Antibacterial activity against Bacillus anthracis after 24 hrs by agar well diffusion method
[16] = tested on: Geobacillus stearothermophilus; test: Antibacterial activity against Bacillus stearothermophilus NCIB 8222 after 24 hrs by agar well diffusion method; in short: as §1; further: test concentration or dose not given here

| Compound | inhibition zone (IZ) (Staphylococcus aureus [1]) [mm] | inhibition zone (IZ) (Escherichia coli [2]) [mm] | inhibition zone (IZ) (Pseudomonas fluorescens) [mm] | inhibition zone (IZ) (Klebsiella pneumoniae [3]) [mm] | inhibition zone (IZ) (Bacillus subtilis [4]) [mm] | inhibition zone (IZ) (Bacillus cereus [5]) [mm] | inhibition zone (IZ) (Shigella dysenteriae [6]) [mm] | inhibition zone (IZ) (Pseudomonas aeruginosa) [mm] | inhibition zone (IZ) (Candida albicans) [mm] | MIC (Bacillus anthracis [7]) [µg/mL] | MIC [8] [µg/mL] | MIC (Bacillus subtilis [9]) [µg/mL] | MIC (Bacillus cereus [10]) [µg/mL] | MIC (Staphylococcus aureus [11]; NCIB 8588, 72 h) [µg/mL] | MIC (Escherichia coli [12]) [µg/mL] | MIC (Klebsiella pneumoniae [13]) [µg/mL] | MIC (Shigella dysenteriae [14]) | inhibition zone (IZ) (Bacillus anthracis [15]) [mm] | inhibition zone (IZ) [16] [mm] | MIC (Staphylococcus aureus [11]) |
| --- | --- | --- | --- | --- | --- | --- | --- | --- | --- | --- | --- | --- | --- | --- | --- | --- | --- | --- | --- | --- |
| O=C1Nc2ccc(Cl)cc2/C1=N/Nc1nc2ccccc2[nH]c1=O | 25 | 19 | 0 | 20 | 20 | 28 | 10 | 0 | 18 | 15.6 (≈ 45.9 µM) | 7.8 (≈ 23 µM) | 15.6 (≈ 45.9 µM) | 7.8 (≈ 23 µM) | 7.8 (≈ 23 µM) | 15.6 (≈ 45.9 µM) | 7.8 (≈ 23 µM) | 62.5 µg/mL (≈ 184 µM) | 20 | 24 |  |
| C/C(=N\Nc1nc2ccccc2[nH]c1=O)c1cc2cc(C)ccc2oc1=O | 19 | 15 | 0 | 19 | 16 | 25 | 12 | 10 | 10 | 62.5 (≈ 173 µM) | 31.3 (≈ 86.9 µM) | 31.3 (≈ 86.9 µM) | 7.8 (≈ 21.6 µM) | 15.6 (≈ 43.3 µM) | 62.5 (≈ 173 µM) | 31.3 (≈ 86.9 µM) | 62.5 µg/mL (≈ 173 µM) | 14 | 15 |  |
| CC1CCCC/C1=N\Nc1nc2ccccc2[nH]c1=O (stereo unspecified) | 19 | 12 | 13 | 15 | 12 | 13 | 0 | 0 | 14 | 15.6 (≈ 57.7 µM) | 7.8 (≈ 28.9 µM) | 62.5 (≈ 231 µM) | 15.6 (≈ 57.7 µM) | 7.8 (≈ 28.9 µM) | 31.3 (≈ 116 µM) | 7.8 (≈ 28.9 µM) | inactive | 16 | 25 |  |
| O=c1[nH]c2ccccc2nc1NN=C1CCCC1 | 0 | 17 | 10 | 14 | 12 | 20 | 12 | 0 | 29 | 125 (≈ 516 µM) | 62.5 (≈ 258 µM) | 31.3 (≈ 129 µM) | 15.6 (≈ 64.4 µM) |  | 31.3 (≈ 129 µM) | 15.6 (≈ 64.4 µM) | 62.5 µg/mL (≈ 258 µM) | 10 | 14 | inactive |
